This note sets out measurements from ChEMBL document CHEMBL1148815, “New series of antiprion compounds: pyrazolone derivatives have the potent activity of inhibiting protease-resistant prion protein accumulation” (J Med Chem, 2007).

For orientation: IC50 means the midpoint of a concentration-inhibition curve.

Data set [1] concerns ScN2a. Description: Antiprion activity in ScN2a cells assessed as inhibition of protease-resistant prion protein accumulation. To be noted: Mus musculus. In kind it is functional, cell-based. In outline:
(§1)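 Mouse N2a cells carrying RML scrapie (ScN2a) or N2a#58 cells carrying Fukuoka-1 (F3), grown in Opti-MEM with 10% FBS. Compound added at passage (10% confluency), cells grown to confluence over 3–4 days, then lysed. Lysates digested with 10 µg/mL proteinase K for 30 min at 37 °C. PrP-res detected by SDS-PAGE/immunoblot with SAF83. IC50 is the concentration halving PrP-res relative to control.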

The subject of data set [2] is ScN2a. Description: Cytotoxicity against mouse ScN2a cells by MTT assay. In kind it is cell-based. On the technique in general: Tetrazolium assays rely on reduction of a dye to a coloured formazan, in cell work by metabolically active cells.
The nature of data set [3]: Cytotoxicity against human NB69 cells by MTT assay. The note with it: read-out: LD50 (the source's name). In kind it is cell-based.
A short description of data set [4]: Cytotoxicity against mouse F3 cells by MTT assay. It is filed as cell-based. To be noted: n2a #58 f3.
A short description of data set [5]: Antiprion activity in F3 cells assessed as inhibition of protease-resistant prion protein accumulation. In kind it is functional, cell-based. To be noted: Mus musculus, N2a #58 F3. The gist of the method:
as §1

The nature of data set [6]: Hydroxy radical scavenging activity by ESR spin-trapping method. It is filed as functional. The gist of the method: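 A mixture of 25 mM H2O2, 25 mM DMPO and compound was UV-irradiated. Hydroxyl radical scavenging was expressed as IC50.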
Data set [7] can be described thus: Superoxide dismutase like activity assessed as inhibition of WST1 tetrazolium formation at 1 mM. In kind it is functional. Further details: scale not given: the % may be the effect or the level left. In outline:
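Xanthine-based photometric kit assay with WST-1 tetrazolium salt. Compound was tested at 1 mM.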

A short description of data set [8]: Superoxide dismutase like activity assessed as inhibition of WST1 tetrazolium formation at 1 mM in presence of 2 mM Cu(II). It is filed as functional. Also noted: scale not given: the % may be the effect or the level left.

`C=CC1CN2CC[C@H]1C[C@H]2[C@H](O)c1ccnc2ccc(OC)cc12` (single isomer, unassigned) [QUININE]: the IC50 in the data set with ScN2a [1] came to 10000 nM.
Consider `CC1=NN(c2ccc(Cl)cc2)C(=O)C1`, for which the Activity (in the data set on ScN2a [2]; in data set [4]) was greater than 100 nM in each case. For the same compound, the CC50 in data set [3] was greater than 1000 nM. Besides, in the data set on ScN2a [1], the IC50 stood at 0.5 nM.
For the compound `C=C(C)C1=NN(c2ccccc2)C(=O)C1`, the results for the IC50 (in data set [5]; in the data set with ScN2a [1]) were 794 nM and 158 nM, respectively. The Activity (with ScN2a [2]; in data set [4]) was greater than 1000 nM in each case. Besides, in data set [3], the CC50 was greater than 1000 nM.
Turning to `CC1=NN(c2ccccc2)C(=O)C1c1ccccc1` (stereo not drawn), the IC50 in data set [5] came out at 1 nM; with ScN2a [1], 40 nM; in data set [6] it was 790 nM. The Activity (in the data set with ScN2a [2]; in data set [4]) was greater than 100 nM in each case. For the same compound, in data set [3], the CC50 was greater than 1000 nM.
Take `CC1=NN(c2ccccc2)C(=O)C1C(=O)c1ccccc1` (stereo not drawn): the IC50 in data set [5] worked out at 1000 nM; with ScN2a [1], 6 nM; in data set [6], 610 nM. Also, the Activity (with ScN2a [2]; in data set [4]) was greater than 1000 nM in each case. Besides, the CC50 in data set [3] was greater than 1000 nM.
For the compound `O=C(NC1=NN(c2ccccc2)C(=O)C1)NC1CCCC1`, the results for the IC50 (in data set [5]; with ScN2a [1]) were 158 nM and 126 nM, respectively. For the same compound, the Activity (in the data set on ScN2a [2]; in data set [4]) was greater than 1000 nM throughout. Further, in data set [3], the CC50 is greater than 1000 nM.
For `O=C1CC(C(F)(F)F)=NN1c1ccccc1`, the IC50 in data set [5] amounted to 631 nM; in the data set on ScN2a [1] it was 398 nM; in data set [6] it was 810 nM. Also, the Activity in the data set on ScN2a [2] was greater than 1000 nM; in data set [7], 13.4%; in data set [4], greater than 1000 nM; in data set [8], 7.4%. Moreover, the CC50 in data set [3] was greater than 1000 nM.
As to `CC1=NN(c2ccccc2)C(=O)C1C1CC1` (stereo not drawn), the Activity is greater than 1000 nM in the data set with ScN2a [2], 15.9% in data set [7], greater than 1000 nM in data set [4] and 35.4% in data set [8]. For the same compound, in data set [3], the CC50 was greater than 1000 nM. This compound also displayed an IC50 in data set [6] of 720 nM.
For the compound `COC(=O)NC1=NN(c2ccccc2)C(=O)C1`, the figures for the IC50 (in data set [5]; in the data set on ScN2a [1]) were 501 nM and 6 nM, respectively. Moreover, the Activity (in the data set on ScN2a [2]; in data set [4]) was greater than 1000 nM throughout. Also, the CC50 in data set [3] is greater than 1000 nM.
Turning to `O=C1CC(Cc2ccccc2)=NN1c1ccccc1`, the Activity (in the data set on ScN2a [2]; in data set [4]) was greater than 1000 nM throughout. For the same compound, the CC50 in data set [3] is greater than 300 nM.
For the compound `C=C[C@H]1CN2CC[C@H]1C[C@@H]2[C@@H](O)c1ccnc2ccc(OC)cc12` [QUINIDINE], the half-maximal inhibitory concentration (IC50) in the data set with ScN2a [1] stood at 5000 nM.
Regarding `O=C(Nc1ccccc1)C1=NN(c2ccccc2)C(=O)C1`, the IC50 in data set [5] stood at 1580 nM; in the data set with ScN2a [1], 398 nM. For the same compound, the Activity (in the data set with ScN2a [2]; in data set [4]) was greater than 1000 nM each time. Also, the CC50 in data set [3] was greater than 1000 nM.
As for `CC1=NN(C2CCCCC2)C(=O)C1`, the IC50 in data set [5] was 25 nM; in the data set on ScN2a [1], 13 nM. Moreover, the Activity (with ScN2a [2]; in data set [4]) was greater than 1000 nM each time. Also, the CC50 in data set [3] was greater than 1000 nM.
Consider `O=C(NC1=NN(c2ccccc2)C(=O)C1)c1ccccc1`, for which the IC50 in data set [5] worked out at 1260 nM; in the data set on ScN2a [1] it was 2000 nM; in data set [6], 220 nM. In addition, the Activity was greater than 1000 nM in the data set with ScN2a [2], 9.2% in data set [7], greater than 1000 nM in data set [4] and 3.2% in data set [8]. Further, the CC50 in data set [3] was greater than 1000 nM.
Regarding `O=C1CC(c2ccccc2)=NN1c1ccccc1`, the Activity (in the data set on ScN2a [2]; in data set [4]) was greater than 100 nM each time. Moreover, the CC50 in data set [3] was greater than 1000 nM.
For `COc1ccc(C2=NN(c3ccccc3)C(=O)C2)cc1`, the Activity (in the data set on ScN2a [2]; in data set [4]) was greater than 100 nM in each case. Besides, the CC50 in data set [3] is greater than 1000 nM.
For the compound `CC1=NN(c2ccccc2)C(=O)C1c1ccccn1` (stereo not drawn), the IC50 came out at 631 nM in data set [5] and 79 nM in the data set on ScN2a [1]. The Activity (in the data set on ScN2a [2]; in data set [4]) was greater than 1000 nM throughout. Besides, in data set [3], the CC50 was greater than 1000 nM.
As for `CC1=NN(c2ccccc2)C(=O)C1` [EDARAVONE], the Activity turned out to be 0.6% in data set [7] and 5.7% in data set [8]. The IC50 with ScN2a [1] was greater than 1000 nM; in data set [6] it was 250 nM.
Consider `COc1ccc(N2N=C(C)CC2=O)cc1`, for which the Activity (in the data set on ScN2a [2]; in data set [4]) was greater than 100 nM in each case. The CC50 in data set [3] was greater than 1000 nM.
As to `O=C(NC1=NN(c2ccccc2)C(=O)C1)Oc1ccccc1`, the Activity in the data set on ScN2a [2] was greater than 1000 nM; in data set [7], 5.6%; in data set [4], greater than 1000 nM; in data set [8], 11.6%. Also, the IC50 in data set [6] turned out to be 380 nM.
Take `CC1=NN(c2ccccc2)C(=O)C1CC(C)C` (stereo not drawn): the IC50 in data set [5] was determined as 16 nM. Also, the Activity (with ScN2a [2]; in data set [4]) was greater than 1000 nM each time. The CC50 in data set [3] is greater than 1000 nM.
`O=C1CC(c2ccc([N+](=O)[O-])cc2)=NN1c1ccccc1`: the IC50 turned out to be 3 nM in data set [5], 3 nM with ScN2a [1] and 90 nM in data set [6]. Besides, the Activity in the data set on ScN2a [2] was greater than 1000 nM; in data set [7], 1.8%; in data set [4], greater than 1000 nM; in data set [8] it was 11.9%. Further, the CC50 in data set [3] is greater than 1000 nM.
